According to ChEMBL document CHEMBL1138564, “Microwave-induced synthesis and anti-microbial activities of 7,10,11,12-tetrahydrobenzo[c]acridin-8(9H)-one derivatives” (2009):
Values after ≈ are worked out from the molar mass of the structure shown.

What was measured:
Bacillus cereus [1] = experiment: Antimicrobial activity against Bacillus cereus NCIM 2155 after 24 hrs by serial dilution method; assay type: functional; conditions: NCIM 2155, 24 h
In short: (§1)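 Broth dilution MIC in nutrient broth, run only for organisms found sensitive in disc diffusion. Compounds are two-fold serially diluted in 1 ml sterile broth per tube, spanning 3.9 to 1000. Inoculated tubes are incubated at 37 °C for 24 h.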

Aspergillus fumigatus [2] = experiment: Antimicrobial activity against Aspergillus fumigatus NCIM 902 at 1000 ug/disk after 72 hrs by disk diffusion method; assay type: functional; conditions: NCIM 902, 72 h, read-out: DIZ
In short: (§2)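 Disc diffusion on Sabouraud's dextrose agar. 100 µl of fungal suspension at 10⁶ CFU/ml is spread on the plate. Discs carry test compounds at two loadings in DMSO; DMSO alone is the negative control. Clotrimazole disc is the positive reference. Plates are incubated at 27 °C for 72 h, and the zone of inhibition diameter is measured.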

Trichoderma viride = experiment: Antimicrobial activity against Trichoderma viride NCIM 1195 after 72 hrs by serial dilution method; assay type: functional; conditions: NCIM 1195, 72 h
In short: (§3)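 MIC by broth dilution in Sabouraud's dextrose broth, run only on fungi found sensitive in the disc assay. Twofold serial dilutions were made in 1 ml broth per tube, covering 3.9 to 1000. Inoculated tubes were incubated at 27 °C for 72 h.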

Bacillus subtilis [3] = experiment: Antimicrobial activity against Bacillus subtilis NCIM 2063 at 1000 ug/disk after 24 hrs by disk diffusion method; assay type: functional; conditions: NCIM 2063, 24 h, read-out: DIZ
In short: (§4)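 Disc diffusion on Mueller–Hinton agar. 100 µl of bacterial suspension at 10⁸ CFU/ml is spread on the plate. Discs carry test compounds at two loadings, dissolved in DMSO; DMSO alone serves as negative control. Ofloxacin disc is the positive reference. Plates are incubated at 37 °C for 24 h, and the inhibition zone diameter is measured.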

Salmonella typhimurium = experiment: Antimicrobial activity against Salmonella Typhimurium NCIM 2501 after 24 hrs by serial dilution method; assay type: functional, Salmonella enterica subsp. enterica serovar Typhimurium; conditions: Salmonella enterica, NCIM 2501, 24 h
Bacillus subtilis [4] = experiment: Antimicrobial activity against Bacillus subtilis NCIM 2063 after 24 hrs by serial dilution method; assay type: functional; conditions: NCIM 2063, 24 h; in short: as §1
Aspergillus niger [5] = experiment: Antimicrobial activity against Aspergillus niger NCIM 902 at 1000 ug/disk after 72 hrs by disk diffusion method; assay type: functional; conditions: NCIM 1196, 72 h, in the assay text read “NCIM 1196” for “NCIM 902”, read-out: DIZ; in short: as §2
Bacillus cereus [6] = experiment: Antimicrobial activity against Bacillus cereus NCIM 2155 at 500 ug/disk after 24 hrs by disk diffusion method; assay type: functional; conditions: NCIM 2155, 24 h, read-out: DIZ; in short: as §4
Penicillium chrysogenum = experiment: Antimicrobial activity against Penicillium chrysogenum NCIM 707 after 72 hrs by serial dilution method; assay type: functional; conditions: NCIM 707, 72 h
In short: (§5)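 MIC by broth dilution in Sabouraud's dextrose broth, only for fungi sensitive in disc diffusion. Two-fold serial dilutions of compounds are made in 1 ml broth per tube, range 3.9 to 1000. Inoculated tubes are incubated at 27 °C for 72 h.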

Lipomyces lipofer = experiment: Antimicrobial activity against Lipomyces lipofer NCIM 3252 after 72 hrs by serial dilution method; assay type: functional; conditions: NCIM 3252, 72 h; in short: as §5
Rhodotorula mucilaginosa = experiment: Antimicrobial activity against Rhodotorula rubra NCIM 3174 after 72 hrs by serial dilution method; assay type: functional; conditions: NCIM 3174, 72 h; in short: as §3
Aspergillus niger [7] = experiment: Antimicrobial activity against Aspergillus niger NCIM 902 at 500 ug/disk after 72 hrs by disk diffusion method; assay type: functional; conditions: NCIM 1196, 72 h, in the assay text read “NCIM 1196” for “NCIM 902”, read-out: DIZ; in short: as §2
Klebsiella aerogenes [8] = experiment: Antimicrobial activity against Klebsiella aerogenes NCIM 2239 after 24 hrs by serial dilution method; assay type: functional; conditions: NCIM 2239, 24 h; in short: as §1
Staphylococcus = experiment: Antimicrobial activity against Staphylococcus albus NCIM 2178 after 24 hrs by serial dilution method; assay type: functional; conditions: NCIM 2178, 24 h
Aspergillus niger [9] = experiment: Antimicrobial activity against Aspergillus niger NCIM 902 after 72 hrs by serial dilution method; assay type: functional; conditions: NCIM 1196, 72 h, in the assay text read “NCIM 1196” for “NCIM 902”; in short: as §5
Pseudomonas aeruginosa = experiment: Antimicrobial activity against Pseudomonas aeruginosa NCIM 2200 after 24 hrs by serial dilution method; assay type: functional; conditions: NCIM 2200, 24 h; in short: as §1
[10] = test system: Rhodococcus corynebacterioides; experiment: Antimicrobial activity against Corynebacterium rubrum NCIM 2252 after 24 hrs by serial dilution method; assay type: functional; conditions: Rhodococcoides corynebacterioides, NCIM 2252, 24 h; in short: as §1
Klebsiella aerogenes [11] = experiment: Antimicrobial activity against Klebsiella aerogenes NCIM 2239 at 1000 ug/disk after 24 hrs by disk diffusion method; assay type: functional; conditions: NCIM 2239, 24 h, read-out: DIZ; in short: as §4
Aspergillus parasiticus = experiment: Antimicrobial activity against Aspergillus parasiticus NCIM 904 at 1000 ug/disk after 72 hrs by disk diffusion method; assay type: functional; conditions: NCIM 904, 72 h, read-out: DIZ; in short: as §2
Aspergillus fumigatus [12] = experiment: Antimicrobial activity against Aspergillus fumigatus NCIM 902 after 72 hrs by serial dilution method; assay type: functional; conditions: NCIM 902, 72 h; in short: as §5
Proteus vulgaris = experiment: Antimicrobial activity against Proteus vulgaris NCIM 2027 after 24 hrs by serial dilution method; assay type: functional; conditions: NCIM 2027, 24 h; in short: as §1

What does the source list for O=C1CCCC2=C1C(c1ccc(Cl)cc1)c1ccc3ccccc3c1N2 (stereo unspecified)?
MIC (Bacillus cereus [1]): 15.6 µg/mL (≈ 43.4 µM); zone of inhibition at 1000 µg/disc (Aspergillus fumigatus [2]): 10 mm; MIC (Trichoderma viride): 125 µg/mL (≈ 347 µM); zone of inhibition at 1000 µg/disc (Bacillus subtilis [3]): 12 mm; MIC (Salmonella typhimurium): 62.5 µg/mL (≈ 174 µM); MIC (Bacillus subtilis [4]): 31.2 µg/mL (≈ 86.7 µM); zone of inhibition at 1000 µg/disc (Aspergillus niger [5]): 8 mm; zone of inhibition at 500 µg/disc (Bacillus cereus [6]): 10 mm; MIC (Penicillium chrysogenum): 125 µg/mL (≈ 347 µM); MIC (Lipomyces lipofer): 125 µg/mL (≈ 347 µM); MIC (Rhodotorula mucilaginosa): 3.9 µg/mL (≈ 10.8 µM); zone of inhibition at 500 µg/disc (Aspergillus niger [7]): 8 mm; MIC (Klebsiella aerogenes [8]): 125 µg/mL (≈ 347 µM); MIC (Staphylococcus): 62.5 µg/mL (≈ 174 µM); MIC (Aspergillus niger [9]): 62.5 µg/mL (≈ 174 µM); MIC (Pseudomonas aeruginosa): 62.5 µg/mL (≈ 174 µM); MIC [10]: 125 µg/mL (≈ 347 µM); zone of inhibition at 1000 µg/disc (Klebsiella aerogenes [11]): 9 mm; zone of inhibition at 1000 µg/disc (Aspergillus parasiticus): 12 mm; MIC (Aspergillus fumigatus [12]): 62.5 µg/mL (≈ 174 µM); MIC (Proteus vulgaris): 125 µg/mL (≈ 347 µM)
